Test: Toxicity liver stage against HepG2, at 10uM
Format: cell-based
Design: test concentration 10 uM, cell line HepG2-A16-CD81EGFP
Conditions: human, HepG2-A16-CD81EGFP cells; read-out: INHIBITION
Method in brief: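 Uninfected HepG2-A16-CD81EGFP cells, 3 × 10^3 per well, 1536-well, plated on prespotted compound at 10 μM final, parasite-free screening media added to match infected plates; puromycin 10 μM positive, DMSO 0.5% negative; run in parallel with 48 h PbLuc assay at 37 °C, 5% CO2; viability by CellTiter-Glo luminescence, normalized to controls.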

SMILES	cytotoxicity at 10 µM [%]
CN(Cc1ccccc1O)CC1CCCN(CCc2ccc(Cl)cc2)C1 (stereo not given)	-10.1
COc1ccc(-n2ncc3c2NC(=O)CSC3C(C)C)cc1 (stereo not given)	17.4
Cn1cc(C(=O)N2CC[C@@H]3[C@@H]2CCN3c2ccccn2)cn1	-0.0807
CN(C)C(=O)C1(CCCc2ccccn2)CCN1Cc1nccn1C (stereo not given)	8.08
Cn1cc(C(=O)N2CCCC(CN3CCCC3=O)C2)cn1 (stereo not given)	-12.6
CC(C)c1nnc(CN(C)Cc2ccccc2-c2ccccc2)o1	5.98
O=C(O)CCc1ccc(S(=O)(=O)Nc2cnn(CC3CC3)c2)cc1	-8.35
CC(C)(NCc1ccc(C#N)cc1)c1ccc2c(c1)OCO2	2.3
CCOCCCC(=O)Nc1ccc(OCc2noc(C3CC3)n2)cc1	44.4
Nc1cc2c(nn1)CCN(C(=O)Cc1ccc3c(c1)CCO3)C2	5.52
Cc1nc(CN2CCCC(N(C)Cc3cnn(C)c3)C2)no1 (stereo not given)	-7.72
Cn1cnc2c1CCN(CC(=O)N(Cc1ccsc1)C1CC1)C2	-0.157
COCCOCC(=O)Nc1cccc(CN(C)C(C)=O)c1	-126
C1CCC(NCCN2CCOCC2)C1	-145
Cc1cccc(-c2c[nH]c(C3CCCN3C(=O)C3CCOCC3)n2)c1 (stereo not given)	1.92
Cc1ccc(C)n1-c1c(C(=O)NCC(C)Cn2cccn2)cnn1C (stereo not given)	13.8
O=C(NCC(=O)N1CCCCC1)c1ccc(Cl)cc1I	-11.5
Cc1nn(CC(=O)N2CCN(c3ccncc3)CC2)c(C)c1Cl	-17.8
O=C(c1ccco1)N1CCc2ncc(CN3CCOCC3)n2CC1	-78.7
CCN1CC2(CCC1=O)CCN(c1ccc(C(C)=O)cn1)CC2	-8.63
O=C(O)c1cccc(CC2CCN(c3cnccn3)CC2)c1	-121
CCCOc1ccc2ccccc2c1CN1CC[C@@]2(O)CCNC[C@H]2C1	-148
CSCc1noc(CNC(=O)c2cc(C)c(C)[nH]c2=O)n1	0.355

SMILES	cytotoxicity at 10 µM [%]
Cc1ncoc1C(=O)N1CCc2[nH]nc(-c3ccc4c(c3)OCO4)c2C1	-143
CC(=O)N1CCN(C(=O)c2cc(C(C)C)no2)[C@H]2CS(=O)(=O)C[C@H]21	-7.8
Cn1c(Cn2ccnc2)nnc1C1CCN(C(=O)c2ccccn2)CC1	-104
CSc1ccc(-c2nc(CN3CCC(NC(C)=O)CC3)c(C)o2)cc1	-2.76
Cn1ccnc1C(=O)N1CCC(Cn2cc(-c3ccsc3)nn2)CC1	-6.46
Cc1nn(C)c2nc(-c3ccccn3)nc(NCCCOC(C)C)c12	1.5
O=C1CCCCCN1Cc1ncnn1Cc1c(F)cccc1Cl	2.14
CN(CCn1ccc2ccccc21)C(=O)Cc1n[nH]c(=O)[nH]1	-16.4
CCN(CC)C1COc2c(cc(Br)c(C)c2Br)C1=O (stereo not given)	5.77
Cc1nc(C)n(C2CCCN(C(=O)c3ccc(CN(C)C)cc3)C2)n1 (stereo not given)	-1.6
NC(=O)C1CCN(C(=O)NCCOc2ccc3c(c2)CCC3)CC1	-7.07
Cc1nnc2n1CCN(C(=O)c1cc(Br)c[nH]1)C2	-10.7
Cc1nc(C)n(C2CCCN(C(=O)COCc3ccccc3)C2)n1 (stereo not given)	-11
CN(Cc1ccc(Cl)s1)C(=O)NCc1nnc2n1CCC2	-5.36
CCn1ccnc1CN1CCN(CC(=O)NC(C)(C#N)C2CC2)CC1 (stereo not given)	-8.24
COCCN(CCc1ccccc1)Cc1nc2c(cnn2C)c(=O)[nH]1	-7.57
COc1cccc(CNC(C)C)c1OCc1ccc(C)cc1	0.438
Cn1cc(CN2CCc3ncnc(N4CCOCC4)c3CC2)cn1	-3.46
COCCN1CCCc2sc(C(=O)N3CCCN(C)CC3)nc21	0.534
c1cncc(CN2Cc3nccn3CC(Cn3cncn3)C2)c1 (stereo not given)	-136
CC(C)N1CCOCC2(CN(Cc3ccccn3)CCO2)C1 (stereo not given)	6.46
Cc1cccc(S(=O)(=O)N2C[C@@H]3C[C@H](C(=O)NC4CCC4)[C@H](C2)O3)c1	-1.74

— ChEMBL document CHEMBL4513216, “Probing the Open Global Health Chemical Diversity Library for Multistage-Active Starting Points for Next-Generation Antimalarials” (ACS Infect Dis, 2020)
